{
  "source": "ChEMBL document CHEMBL4196137",
  "about": "“Abyssomicin Monomers and Dimers from the Marine-Derived Streptomyces koyangensis SCSIO 5802” (J Nat Prod, 2018)",
  "key": {"Herpesviridae sp.": {"test_system": "Herpesviridae sp.", "experiment": "Antiviral activity against Herpes simplex virus assessed as inhibition of viral replication at 10 uM relative to control", "type": "functional"}, "Enterococcus faecalis": {"test_system": "Enterococcus faecalis", "experiment": "Antimicrobial activity against Enterococcus faecalis ATCC 29212 by two-fold serial dilution method", "type": "functional", "method_in_brief": "(§1)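 MIC by 2-fold serial broth dilution in Mueller-Hinton broth, following CLSI standard methods; panel run alongside S. aureus ATCC 29213 and E. faecalis ATCC 29212.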"}, "[1]": {"test_system": "Vesicular stomatitis virus", "experiment": "Antiviral activity against Vesicular stomatitis virus infected in African green monkey Vero cells after 16 hrs by fluorescence microscopy", "type": "functional, organism-based"}, "Staphylococcus aureus [2]": {"test_system": "Staphylococcus aureus", "experiment": "Antimicrobial activity against methicillin-resistant Staphylococcus aureus isolate 1862 by two-fold serial dilution method", "type": "functional", "method_in_brief": "as §1"}, "Staphylococcus aureus [3]": {"test_system": "Staphylococcus aureus", "experiment": "Antimicrobial activity against Staphylococcus aureus ATCC 29213 by two-fold serial dilution method", "type": "functional", "method_in_brief": "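MIC measured by 2-fold serial broth dilution in Mueller-Hinton broth, following CLSI standard methods.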"}, "Staphylococcus aureus [4]": {"test_system": "Staphylococcus aureus", "experiment": "Antimicrobial activity against methicillin-resistant Staphylococcus aureus isolate shhs-A1 by two-fold serial dilution method", "type": "functional", "method_in_brief": "as §1"}, "Staphylococcus aureus [5]": {"test_system": "Staphylococcus aureus", "experiment": "Antimicrobial activity against methicillin-resistant Staphylococcus aureus isolate 699 by two-fold serial dilution method", "type": "functional", "method_in_brief": "as §1"}},
  "note": "pIC50: −log10 of the molar value.",
  "data": [
    {"compound": "C[C@H]1CC/C(O)=C2/C(=O)O[C@@]34C=C[C@]5(C1=O)[C@H](O)[C@@](C)(O[C@]235)[C@@H](C)C4", "values": [
      {"measurement": "inhibition at 10 µM", "setting": "Herpesviridae sp.", "result": 31, "unit": "%"}
    ]},
    {"compound": "C[C@H]1CC/C(O)=C2/C(=O)O[C@]34C[C@H](C)[C@]5(C)O[C@]23[C@H](C1=O)[C@@H](S[C@H]1[C@H]2[C@H](O)[C@@]3(C)O[C@@]67/C(=C(/O)CC[C@H](C)C(=O)[C@H]16)C(=O)O[C@@]27C[C@@H]3C)[C@H]4[C@@H]5O", "values": [
      {"measurement": "MIC", "setting": "Enterococcus faecalis", "result": 32, "unit": "µg/mL"},
      {"measurement": "pIC50", "setting": "[1]", "result": 4.62},
      {"measurement": "MIC", "setting": "Staphylococcus aureus [2]", "result": 16, "unit": "µg/mL"},
      {"measurement": "MIC", "setting": "Staphylococcus aureus [3]", "result": 32, "unit": "µg/mL"},
      {"measurement": "MIC", "setting": "Staphylococcus aureus [4]", "result": 16, "unit": "µg/mL"},
      {"measurement": "MIC", "setting": "Staphylococcus aureus [5]", "result": 16, "unit": "µg/mL"}
    ]},
    {"compound": "C[C@H]1CCC(=O)C2=C3O[C@@]4(C)[C@@H](C)C[C@]3(OC2=O)[C@@H]([C@H](S[C@H]2[C@H]3[C@H](O)[C@@]5(C)O[C@@]67/C(=C(/O)CC[C@H](C)C(=O)[C@H]26)C(=O)O[C@@]37C[C@@H]5C)CC1=O)[C@@H]4O", "values": [
      {"measurement": "MIC", "setting": "Enterococcus faecalis", "result": 32, "unit": "µg/mL"},
      {"measurement": "pIC50", "setting": "[1]", "result": 4.72},
      {"measurement": "MIC", "setting": "Staphylococcus aureus [2]", "result": 16, "unit": "µg/mL"},
      {"measurement": "MIC", "setting": "Staphylococcus aureus [3]", "result": 32, "unit": "µg/mL"},
      {"measurement": "MIC", "setting": "Staphylococcus aureus [4]", "result": 16, "unit": "µg/mL"},
      {"measurement": "MIC", "setting": "Staphylococcus aureus [5]", "result": 16, "unit": "µg/mL"}
    ]},
    {"compound": "CC1(C)S[C@@H]2[C@H](NC(=O)[C@H](N)c3ccccc3)C(=O)N2[C@H]1C(=O)O", "note": "[AMPICILLIN]", "values": [
      {"measurement": "MIC", "setting": "Enterococcus faecalis", "result": 16, "unit": "µg/mL"},
      {"measurement": "MIC", "setting": "Staphylococcus aureus [2]", "result": 0.125, "unit": "µg/mL"},
      {"measurement": "MIC", "setting": "Staphylococcus aureus [3]", "result": 0.25, "unit": "µg/mL"},
      {"measurement": "MIC", "setting": "Staphylococcus aureus [4]", "result": 64, "unit": "µg/mL"},
      {"measurement": "MIC", "setting": "Staphylococcus aureus [5]", "result": 4, "unit": "µg/mL"}
    ]},
    {"compound": "CN[C@H](CC(C)C)C(=O)N[C@H]1C(=O)N[C@@H](CC(N)=O)C(=O)N[C@H]2C(=O)N[C@H]3C(=O)N[C@H](C(=O)N[C@H](C(=O)O)c4cc(O)cc(O)c4-c4cc3ccc4O)[C@H](O)c3ccc(c(Cl)c3)Oc3cc2cc(c3O[C@@H]2O[C@H](CO)[C@@H](O)[C@H](O)[C@H]2O[C@H]2C[C@](C)(N)[C@H](O)[C@H](C)O2)Oc2ccc(cc2Cl)[C@H]1O", "note": "[VANCOMYCIN]", "values": [
      {"measurement": "MIC", "setting": "Enterococcus faecalis", "result": 0.25, "unit": "µg/mL"},
      {"measurement": "MIC", "setting": "Staphylococcus aureus [2]", "result": 0.125, "unit": "µg/mL"},
      {"measurement": "MIC", "setting": "Staphylococcus aureus [3]", "result": 0.25, "unit": "µg/mL"},
      {"measurement": "MIC", "setting": "Staphylococcus aureus [5]", "result": 0.125, "unit": "µg/mL"}
    ]}
  ]
}
